Measurements from ChEMBL document CHEMBL4813940, “Design, synthesis and biological evaluation of novel benzoxaborole derivatives as potent PDE4 inhibitors for topical treatment of atopic dermatitis” (Eur J Med Chem, 2021).

Experiments:
[1] = target: T1, 3',5'-cyclic-AMP phosphodiesterase 4B (Homo sapiens, UniProt Q07343); test: Inhibition of PDE4B (unknown origin) assessed as hydrolysis of [3H]-cGMP into [3H]-GMP incubated for 30 mins by scintillation of proximity assay; conditions: in the assay text read “[3H]-cAMP into [3H]-AMP” for “[3H]-cGMP into [3H]-GMP”
In short: (§1)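 Scintillation proximity assay of [3H]-cAMP or [3H]-cGMP hydrolysis to [3H]-AMP or [3H]-GMP. Enzyme was diluted to 1–2 nM in 50 mM Tris pH 7.5, 8.3 mM MgCl2 and 1.7 mM EGTA. Reaction was started by adding enzyme, test solution and radiolabelled substrate, then incubated at 30 °C for 30 min and stopped with SPA beads. Run in duplicate.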

Mus musculus [2] = test: Antiinflammatory activity against PMA-induced ICR mouse ear oedema model assessed as reduction in ear swelling at 1 mg/ear topically administered and measured after 4 hrs; format: functional
In short: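 Male ICR mice, 8 weeks old. The sample was applied topically to the right ear at 1.0 mg/ear in ethanol before PMA. After 4 h the mice were killed by cervical dislocation and both ears were measured with a micrometer. Oedema was the thickness difference between the ears; inhibition was the percent reduction versus the model group.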

Homo sapiens [3] = species on record: Homo sapiens; test: Selectivity index, ratio of IC50 for PDE1A (unknown origin) to IC50 for PDE4B (unknown origin)
Homo sapiens [4] = species on record: Homo sapiens; test: Selectivity index, ratio of IC50 for PDE1B (unknown origin) to IC50 for PDE4B (unknown origin)
Homo sapiens [5] = species on record: Homo sapiens; test: Selectivity index, ratio of IC50 for PDE1C (unknown origin) to IC50 for PDE4B (unknown origin)
Homo sapiens [6] = species on record: Homo sapiens; test: Selectivity index, ratio of IC50 for PDE2A (unknown origin) to IC50 for PDE4B (unknown origin)
Homo sapiens [7] = species on record: Homo sapiens; test: Selectivity index, ratio of IC50 for PDE3A (unknown origin) to IC50 for PDE4B (unknown origin)
Homo sapiens [8] = species on record: Homo sapiens; test: Selectivity index, ratio of IC50 for PDE3B (unknown origin) to IC50 for PDE4B (unknown origin)
Homo sapiens [9] = species on record: Homo sapiens; test: Selectivity index, ratio of IC50 for PDE5A (unknown origin) to IC50 for PDE4B (unknown origin)
Homo sapiens [10] = species on record: Homo sapiens; test: Selectivity index, ratio of IC50 for PDE7A (unknown origin) to IC50 for PDE4B (unknown origin)
Homo sapiens [11] = species on record: Homo sapiens; test: Selectivity index, ratio of IC50 for PDE10A (unknown origin) to IC50 for PDE4B (unknown origin)
Mus musculus [12] = test: Antiinflammatory activity against calcipotriol-induced atopic dermatitis mouse model assessed as swelling inhibition by measuring thickness of left ear at 30 mg/kg for 14 days (RVB = 0.26 +/- 0.01 mm); format: functional; conditions: time 14 day
In short: (§2)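 Ointment was applied to the dorsal side of the left ear twice daily (30 mg/kg) for 14 days; the normal group received ethanol. On day 17 the mice were anaesthetized with 10% chloral hydrate and ear thickness was measured with a micrometer. Percent inhibition of the inflammatory reaction was calculated against untreated animals.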

Mus musculus [13] = test: Antiinflammatory activity against calcipotriol-induced atopic dermatitis mouse model assessed as swelling inhibition by measuring thickness of right ear at 30 mg/kg for 14 days (RVB = 0.55 +/- 0.06 mm); format: functional; conditions: time 14 day; in short: as §2
Mus musculus [14] = test: Antiinflammatory activity against calcipotriol-induced atopic dermatitis mouse model assessed as swelling inhibition at 30 mg/kg for 14 days; format: functional; set-up: scale not given: the % may be the effect or the level left; conditions: time 14 day; in short: as §2
[15] = Phototoxicity in albino guinea pig assessed as skin reaction score at 5 mg/kg topical treatment irradiated with 4.2 mw/cm2 UVA for 40 mins and measured after 24 hrs day of light irradiation by H and E staining based microscopic analysis; format: organism-based, Cavia porcellus; conditions: in vivo, topical_or_ocular
In short: (§3)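 Albino guinea pigs (250–300 g) were randomized into 5 groups. Four 2 cm × 2 cm depilated areas beside the spine were prepared 24 h before dosing, and 0.2 mL of test substance was applied. Animals were restrained and exposed to UVA for 40 min. Erythema, eschar and oedema were scored visually at 1, 24, 48 and 72 h. Skin taken at 72 h was formalin-fixed, H&E-stained and read by a pathologist.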

[16] = Phototoxicity in albino guinea pig assessed as skin reaction score at 10 mg/kg topical treatment irradiated with 4.2 mw/cm2 UVA for 40 mins and measured after 24 hrs day of light irradiation by H and E staining based microscopic analysis; format: organism-based, Cavia porcellus; conditions: in vivo, topical_or_ocular; in short: as §3
[17] = Phototoxicity in albino guinea pig assessed as skin reaction score at 24 mg/kg topical treatment irradiated with 4.2 mw/cm2 UVA for 40 mins and measured after 24 hrs day of light irradiation by H and E staining based microscopic analysis; format: organism-based, Cavia porcellus; conditions: in vivo, topical_or_ocular; in short: as §3
[18] = Toxicity in Sprague-Dawley rat assessed as systemic toxicity at 700 mg/kg, po for 14 days; format: organism-based; conditions: in vivo, 336 h, time 14 day
In short: (§4)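 Healthy male and female Sprague-Dawley rats, 8-week-old, randomised to three groups of 6 males + 6 females. Vehicle 1% CMC-Na or 400 and 700 mg/kg given by oral gavage once daily for 14 days. Mortality and clinical signs checked daily; body weight on days 0, 7, 14. Isoflurane euthanasia, macroscopic necropsy, weights of liver, kidney, testis, thymus, heart and lung.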

[19] = Toxicity in Sprague-Dawley rat assessed as death at 700 mg/kg, po for 14 days; format: organism-based; conditions: in vivo, 336 h, time 14 day; in short: as §4
[20] = Toxicity in Sprague-Dawley rat assessed as liver/brain index at 400 to 700 mg/kg, po for 14 days; format: organism-based; conditions: in vivo, 336 h, dose 400-700 mg/kg, time 14 day
In short: (§5)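 Sprague-Dawley rats, 8 weeks old, 6 male and 6 female per group. Dosed by oral gavage once daily for 14 days with 1% CMC-Na vehicle or 400 and 700 mg/kg. Animals were checked daily for mortality and clinical signs, with body weight recorded on days 0, 7 and 14. Rats were then euthanized under isoflurane, necropsied, and their organs weighed.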

[21] = Toxicity in Sprague-Dawley rat assessed as spleen/brain index at 400 to 700 mg/kg, po for 14 days; format: organism-based; conditions: in vivo, 336 h, dose 400-700 mg/kg, time 14 day; in short: as §5
[22] = Toxicity in Sprague-Dawley rat assessed as white blood cell count at 400 to 700 mg/kg, po for 14 days; format: organism-based; conditions: in vivo, 336 h, dose 400-700 mg/kg, time 14 day
[23] = Toxicity in Sprague-Dawley rat assessed as ALT at 400 to 700 mg/kg, po for 14 days; format: organism-based; conditions: in vivo, 336 h, dose 400-700 mg/kg, time 14 day
[24] = Toxicity in Sprague-Dawley rat assessed as AST at 400 to 700 mg/kg, po for 14 days; format: organism-based; conditions: in vivo, 336 h, dose 400-700 mg/kg, time 14 day
[25] = Toxicity in Sprague-Dawley rat assessed as blood pressure at 400 to 700 mg/kg, po for 14 days; format: organism-based; conditions: in vivo, 336 h, dose 400-700 mg/kg, time 14 day
[26] = Toxicity in Sprague-Dawley rat assessed as blood glucose at 400 to 700 mg/kg, po for 14 days; format: organism-based; conditions: in vivo, 336 h, dose 400-700 mg/kg, time 14 day
[27] = Phototoxicity in albino guinea pig assessed as infiltration of inflammatory cells at 10 mg/kg topical treatment irradiated with 4.2 mw/cm2 UVA for 40 mins and measured after 24 hrs day of light irradiation by H and E staining based microscopic analysis; format: organism-based, Cavia porcellus; conditions: in vivo, topical_or_ocular, in the assay text read “72 hrs” for “24 hrs”; in short: as §3
[28] = Phototoxicity in albino guinea pig assessed as necrosis at 10 mg/kg topical treatment irradiated with 4.2 mw/cm2 UVA for 40 mins and measured after 24 hrs day of light irradiation by H and E staining based microscopic analysis; format: organism-based, Cavia porcellus; conditions: in vivo, topical_or_ocular, in the assay text read “72 hrs” for “24 hrs”; in short: as §3
[29] = target: Dual specificity calcium/calmodulin-dependent 3',5'-cyclic nucleotide phosphodiesterase 1A (Homo sapiens, UniProt P54750); test: Inhibition of PDE1A (unknown origin); in short: as §1
[30] = target: Dual specificity calcium/calmodulin-dependent 3',5'-cyclic nucleotide phosphodiesterase 1B (Homo sapiens, UniProt Q01064); test: Inhibition of PDE1B (unknown origin); in short: as §1
[31] = target: Dual specificity calcium/calmodulin-dependent 3',5'-cyclic nucleotide phosphodiesterase 1C (Homo sapiens, UniProt Q14123); test: Inhibition of PDE1C (unknown origin)
In short: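 For PDE1A, PDE1B and PDE1C, the reaction buffer was also supplemented with 0.2 mM CaCl2 and […]. Otherwise the same SPA run as the other PDEs: [3H]-nucleotide hydrolysis at 30 °C for 30 min, in duplicate.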

[32] = target: cGMP-dependent 3',5'-cyclic phosphodiesterase (Homo sapiens, UniProt O00408); test: Inhibition of PDE2A (unknown origin); in short: as §1
[33] = target: cGMP-inhibited 3',5'-cyclic phosphodiesterase 3A (Homo sapiens, UniProt Q14432); test: Inhibition of PDE3A (unknown origin); in short: as §1
[34] = target: cGMP-inhibited 3',5'-cyclic phosphodiesterase 3B (Homo sapiens, UniProt Q13370); test: Inhibition of PDE3B (unknown origin); in short: as §1
[35] = target: T1, 3',5'-cyclic-AMP phosphodiesterase 4B; test: Inhibition of PDE4B (unknown origin); in short: as §1
[36] = target: cGMP-specific 3',5'-cyclic phosphodiesterase (Homo sapiens, UniProt O76074); test: Inhibition of PDE5A (unknown origin); in short: as §1
[37] = target: High affinity 3',5'-cyclic-AMP phosphodiesterase 7A (Homo sapiens, UniProt Q13946); test: Inhibition of PDE7A (unknown origin); in short: as §1
[38] = target: cAMP and cAMP-inhibited cGMP 3',5'-cyclic phosphodiesterase 10A (Homo sapiens, UniProt Q9Y233); test: Inhibition of PDE10A (unknown origin); in short: as §1
[39] = target: T1, 3',5'-cyclic-AMP phosphodiesterase 4B; test: Inhibition of PDE4B (unknown origin) assessed as hydrolysis of [3H]-cAMP into [3H]-AMP incubated for 30 mins by scintillation of proximity assay
[40] = Phototoxicity in albino guinea pig assessed as erythema and edema topical treatment irradiated with 4.2 mw/cm2 UVA for 40 mins and measured after 24 hrs day of light irradiation by H and E staining based microscopic analysis; set-up: species or system Cavia porcellus; conditions: topical_or_ocular; in short: as §3
[41] = Phototoxicity in albino guinea pig assessed as erythema and edema topical treatment irradiated with 4.2 mw/cm2 UVA for 40 mins and measured after 72 hrs day of light irradiation by H and E staining based microscopic analysis; set-up: species or system Cavia porcellus; conditions: topical_or_ocular; in short: as §3

T1 sequence (Q07343 whole entry): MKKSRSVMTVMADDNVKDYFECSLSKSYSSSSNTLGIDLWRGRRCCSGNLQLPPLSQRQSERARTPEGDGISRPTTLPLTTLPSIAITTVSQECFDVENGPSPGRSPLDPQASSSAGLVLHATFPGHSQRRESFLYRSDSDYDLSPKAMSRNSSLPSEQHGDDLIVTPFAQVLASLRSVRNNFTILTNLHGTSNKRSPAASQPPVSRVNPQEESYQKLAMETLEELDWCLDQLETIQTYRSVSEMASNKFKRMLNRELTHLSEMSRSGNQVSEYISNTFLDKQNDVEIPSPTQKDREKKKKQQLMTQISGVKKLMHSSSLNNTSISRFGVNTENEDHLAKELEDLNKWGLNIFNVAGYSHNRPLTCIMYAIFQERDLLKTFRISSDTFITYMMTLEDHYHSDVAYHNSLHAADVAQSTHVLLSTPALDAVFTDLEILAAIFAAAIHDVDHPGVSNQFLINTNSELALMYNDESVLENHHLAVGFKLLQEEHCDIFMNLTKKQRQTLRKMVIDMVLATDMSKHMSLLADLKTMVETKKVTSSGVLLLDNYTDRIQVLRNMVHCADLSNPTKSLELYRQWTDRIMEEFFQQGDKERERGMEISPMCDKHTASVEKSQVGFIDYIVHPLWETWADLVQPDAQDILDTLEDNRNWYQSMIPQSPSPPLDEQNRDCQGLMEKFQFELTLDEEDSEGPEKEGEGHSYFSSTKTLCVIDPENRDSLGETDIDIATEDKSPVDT
cAMP and cAMP-inhibited cGMP 3',5'-cyclic phosphodiesterase 10A, sequence (Q9Y233 whole entry): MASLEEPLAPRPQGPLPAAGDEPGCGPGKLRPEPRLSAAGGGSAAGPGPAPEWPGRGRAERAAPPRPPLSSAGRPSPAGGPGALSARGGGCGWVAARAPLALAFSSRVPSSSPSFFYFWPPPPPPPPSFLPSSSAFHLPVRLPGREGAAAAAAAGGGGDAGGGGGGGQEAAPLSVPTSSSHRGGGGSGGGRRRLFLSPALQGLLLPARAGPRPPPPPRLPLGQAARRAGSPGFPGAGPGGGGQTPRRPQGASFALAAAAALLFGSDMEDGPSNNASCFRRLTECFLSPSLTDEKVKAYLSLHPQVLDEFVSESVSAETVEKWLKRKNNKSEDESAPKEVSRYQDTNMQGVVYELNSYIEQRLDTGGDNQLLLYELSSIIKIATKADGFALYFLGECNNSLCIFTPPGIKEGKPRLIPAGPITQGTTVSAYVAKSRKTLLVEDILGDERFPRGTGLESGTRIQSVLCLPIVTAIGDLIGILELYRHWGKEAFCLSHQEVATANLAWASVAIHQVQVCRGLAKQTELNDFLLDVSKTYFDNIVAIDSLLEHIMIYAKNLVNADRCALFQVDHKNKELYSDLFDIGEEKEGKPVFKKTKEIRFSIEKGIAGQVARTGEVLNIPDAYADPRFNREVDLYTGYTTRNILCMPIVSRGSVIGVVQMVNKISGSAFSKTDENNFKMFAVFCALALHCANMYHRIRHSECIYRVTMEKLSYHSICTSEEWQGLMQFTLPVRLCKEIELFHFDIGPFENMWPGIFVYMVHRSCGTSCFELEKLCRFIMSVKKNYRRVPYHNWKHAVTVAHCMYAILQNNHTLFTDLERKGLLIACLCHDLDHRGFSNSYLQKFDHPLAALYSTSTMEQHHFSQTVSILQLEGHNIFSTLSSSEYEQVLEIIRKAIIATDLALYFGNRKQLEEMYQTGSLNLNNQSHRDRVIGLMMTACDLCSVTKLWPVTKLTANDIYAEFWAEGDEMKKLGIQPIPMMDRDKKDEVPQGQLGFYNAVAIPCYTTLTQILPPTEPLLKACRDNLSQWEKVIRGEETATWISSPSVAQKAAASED
cGMP-dependent 3',5'-cyclic phosphodiesterase, sequence (O00408 whole entry): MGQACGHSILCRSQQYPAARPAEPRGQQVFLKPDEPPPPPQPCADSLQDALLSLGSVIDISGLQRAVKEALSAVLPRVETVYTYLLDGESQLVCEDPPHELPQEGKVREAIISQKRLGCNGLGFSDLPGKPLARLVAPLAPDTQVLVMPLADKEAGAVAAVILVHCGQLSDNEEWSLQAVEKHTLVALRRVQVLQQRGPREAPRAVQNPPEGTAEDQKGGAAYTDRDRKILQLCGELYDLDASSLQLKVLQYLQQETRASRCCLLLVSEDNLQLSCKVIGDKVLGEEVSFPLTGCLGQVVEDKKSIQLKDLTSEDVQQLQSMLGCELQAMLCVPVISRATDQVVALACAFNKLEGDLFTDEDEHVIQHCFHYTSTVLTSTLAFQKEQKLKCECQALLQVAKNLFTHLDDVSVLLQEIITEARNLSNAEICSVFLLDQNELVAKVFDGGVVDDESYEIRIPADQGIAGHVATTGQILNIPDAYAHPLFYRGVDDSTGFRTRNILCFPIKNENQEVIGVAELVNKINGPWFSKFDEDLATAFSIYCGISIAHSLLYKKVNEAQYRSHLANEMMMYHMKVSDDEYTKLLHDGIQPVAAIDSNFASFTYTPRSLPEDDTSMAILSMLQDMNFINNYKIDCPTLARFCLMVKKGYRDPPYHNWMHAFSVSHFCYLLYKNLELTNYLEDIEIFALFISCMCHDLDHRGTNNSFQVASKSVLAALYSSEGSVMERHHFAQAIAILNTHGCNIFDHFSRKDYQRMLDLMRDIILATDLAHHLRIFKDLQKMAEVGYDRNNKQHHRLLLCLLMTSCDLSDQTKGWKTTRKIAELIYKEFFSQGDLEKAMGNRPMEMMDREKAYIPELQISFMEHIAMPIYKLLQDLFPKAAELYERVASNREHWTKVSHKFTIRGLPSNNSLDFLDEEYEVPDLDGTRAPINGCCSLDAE
Dual specificity calcium/calmodulin-dependent 3',5'-cyclic nucleotide phosphodiesterase 1C, sequence (Q14123 whole entry): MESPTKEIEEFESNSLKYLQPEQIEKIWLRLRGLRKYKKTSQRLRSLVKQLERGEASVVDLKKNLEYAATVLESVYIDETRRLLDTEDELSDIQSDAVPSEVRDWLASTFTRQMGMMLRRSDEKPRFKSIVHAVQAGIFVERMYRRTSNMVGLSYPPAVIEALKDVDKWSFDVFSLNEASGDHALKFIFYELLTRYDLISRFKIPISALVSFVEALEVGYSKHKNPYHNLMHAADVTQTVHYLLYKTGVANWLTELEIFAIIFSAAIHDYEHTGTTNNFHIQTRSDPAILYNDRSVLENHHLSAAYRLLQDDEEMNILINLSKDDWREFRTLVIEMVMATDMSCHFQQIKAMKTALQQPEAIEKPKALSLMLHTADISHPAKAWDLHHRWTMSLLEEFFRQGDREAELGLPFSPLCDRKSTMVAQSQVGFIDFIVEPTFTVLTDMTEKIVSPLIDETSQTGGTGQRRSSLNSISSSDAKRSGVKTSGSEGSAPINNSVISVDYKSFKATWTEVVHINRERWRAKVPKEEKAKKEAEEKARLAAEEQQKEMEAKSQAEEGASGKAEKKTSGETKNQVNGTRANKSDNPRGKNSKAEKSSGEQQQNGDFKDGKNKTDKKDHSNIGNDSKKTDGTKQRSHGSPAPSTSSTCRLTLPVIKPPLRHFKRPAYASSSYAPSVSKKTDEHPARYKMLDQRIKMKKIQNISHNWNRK
High affinity 3',5'-cyclic-AMP phosphodiesterase 7A, sequence (Q13946 whole entry): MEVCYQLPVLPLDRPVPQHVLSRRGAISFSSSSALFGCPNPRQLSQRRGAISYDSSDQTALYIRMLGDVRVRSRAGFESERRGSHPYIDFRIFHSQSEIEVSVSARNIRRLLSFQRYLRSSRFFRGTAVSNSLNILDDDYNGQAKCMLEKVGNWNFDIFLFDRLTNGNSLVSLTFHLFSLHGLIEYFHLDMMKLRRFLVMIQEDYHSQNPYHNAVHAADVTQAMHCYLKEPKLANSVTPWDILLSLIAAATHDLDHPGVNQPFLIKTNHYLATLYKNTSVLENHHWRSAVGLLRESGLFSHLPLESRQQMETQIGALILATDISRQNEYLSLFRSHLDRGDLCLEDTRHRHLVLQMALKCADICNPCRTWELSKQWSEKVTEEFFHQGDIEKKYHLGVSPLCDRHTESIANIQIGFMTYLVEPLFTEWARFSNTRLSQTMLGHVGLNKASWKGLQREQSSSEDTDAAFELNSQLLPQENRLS
Dual specificity calcium/calmodulin-dependent 3',5'-cyclic nucleotide phosphodiesterase 1B, sequence (Q01064 whole entry): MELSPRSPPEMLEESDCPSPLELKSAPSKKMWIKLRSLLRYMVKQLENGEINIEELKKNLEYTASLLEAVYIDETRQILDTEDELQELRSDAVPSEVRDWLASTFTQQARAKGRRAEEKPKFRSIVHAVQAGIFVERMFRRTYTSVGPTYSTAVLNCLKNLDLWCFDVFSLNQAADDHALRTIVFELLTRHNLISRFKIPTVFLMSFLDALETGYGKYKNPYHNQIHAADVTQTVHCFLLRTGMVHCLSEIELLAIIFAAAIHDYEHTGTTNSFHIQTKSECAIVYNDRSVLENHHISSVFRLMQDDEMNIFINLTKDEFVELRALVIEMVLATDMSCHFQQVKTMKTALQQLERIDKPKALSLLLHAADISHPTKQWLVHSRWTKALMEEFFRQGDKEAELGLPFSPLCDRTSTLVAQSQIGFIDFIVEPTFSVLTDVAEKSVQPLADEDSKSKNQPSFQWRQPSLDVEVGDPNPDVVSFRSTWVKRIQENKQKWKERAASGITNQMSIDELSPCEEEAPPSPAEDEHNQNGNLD
Dual specificity calcium/calmodulin-dependent 3',5'-cyclic nucleotide phosphodiesterase 1A, sequence (P54750 whole entry): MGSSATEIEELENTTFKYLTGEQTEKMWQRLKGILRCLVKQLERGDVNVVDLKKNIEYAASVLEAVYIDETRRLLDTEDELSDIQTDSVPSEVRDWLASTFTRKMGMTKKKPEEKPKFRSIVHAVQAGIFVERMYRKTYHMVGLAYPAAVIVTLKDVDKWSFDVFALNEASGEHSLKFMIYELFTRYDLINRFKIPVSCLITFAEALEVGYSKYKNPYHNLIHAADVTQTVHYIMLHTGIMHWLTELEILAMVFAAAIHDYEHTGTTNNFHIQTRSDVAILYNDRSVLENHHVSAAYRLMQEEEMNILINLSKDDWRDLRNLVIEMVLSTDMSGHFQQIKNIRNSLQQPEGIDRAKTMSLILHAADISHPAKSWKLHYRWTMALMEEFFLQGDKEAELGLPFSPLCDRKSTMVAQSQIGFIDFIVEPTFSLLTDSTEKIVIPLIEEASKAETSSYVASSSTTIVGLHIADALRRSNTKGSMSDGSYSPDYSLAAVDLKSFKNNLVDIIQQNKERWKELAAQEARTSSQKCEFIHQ

In the case of `OB1OCc2cc(Oc3ccc4cc(C(F)(F)F)ccc4n3)ccc21`, the IC50 [1] is reported as 0.42 nM, the “inhibition (INH)” value (Mus musculus [2]) is reported as 65.85% and the Ratio IC50 (Homo sapiens [3]) is reported as 154. The Ratio IC50 (Homo sapiens [4]) was 138, the Ratio IC50 (Homo sapiens [5]) was 2060 and the Ratio IC50 (Homo sapiens [6]) was 286. The Ratio IC50 (Homo sapiens [7]) was 19400, the Ratio IC50 (Homo sapiens [8]) was 17100 and the Ratio IC50 (Homo sapiens [9]) was 1950. It also gave a Ratio IC50 (Homo sapiens [10]) of 83, a Ratio IC50 (Homo sapiens [11]) of 10800 and an Activity (Mus musculus [12]) of 0.29 mm. For the same molecule, the Activity (Mus musculus [13]) was 0.32 mm, the Activity (Mus musculus [14]) was 73.33% and the Activity [15] was “Non-Toxic”. For the same molecule, the Activity [16] was “Non-Toxic”, the Activity [17] was “Non-Toxic” and the Activity [18] was “Non-Toxic”. The Activity [19] was “Non-Toxic”, the Activity [20] was “Non-Toxic” and the Activity [21] was “Non-Toxic”. The Activity [22] was “Non-Toxic”, the Activity [23] was “Non-Toxic” and the Activity [24] was “Non-Toxic”. For the same molecule, the Activity [25] was “Non-Toxic”, the Activity [26] was “Non-Toxic” and the Activity [27] was “Non-Toxic”. For the same molecule, the Activity [28] was “Non-Toxic”, the IC50 [29] was 64.7 nM and the IC50 [30] was 58 nM. It also gave an IC50 [31] of 866 nM, an IC50 [32] of 120 nM and an IC50 [33] of 8130 nM. The IC50 [34] was 7190 nM, the IC50 [35] was 0.42 nM and the IC50 [36] was 819 nM. The IC50 [37] was 34.7 nM and the IC50 [38] was 4520 nM.

With `CCOC(=O)c1cccc2nc(Oc3ccc4c(c3)COB4O)ccc12` the “inhibition (INH)” value (Mus musculus [2]) was 57.69% and the IC50 [39] was 17.3 nM.

For `O=C(O)c1cccc2nc(Oc3ccc4c(c3)COB4O)ccc12`, the IC50 [1] was 124 nM and the “inhibition (INH)” value (Mus musculus [2]) was 45.76%.

In the case of `COc1c2occc2cc2ccc(=O)oc12` [METHOXSALEN], the Activity [40] is reported as “Toxic”, the Activity [41] is reported as “Non-Toxic” and the Activity [27] is reported as “Toxic”. The Activity [28] was “Toxic”.

For `COC(=O)c1cnn2ccc(Oc3ccc4c(c3)COB4O)nc12`, the IC50 [1] was 46.2 nM.

Molecule `N#Cc1ccc2cc(Oc3ccc4c(c3)COB4O)ccc2c1` has an IC50 [1] of 25.5 nM.

In the case of `CC(=O)c1ccc2nc(Oc3ccc4c(c3)COB4O)ccc2c1`, the “inhibition (INH)” value (Mus musculus [2]) is reported as 34.09% and the IC50 [39] is reported as 3.57 nM.

With `CC(=O)c1cccc2nc(Oc3ccc4c(c3)COB4O)ccc12` the “inhibition (INH)” value (Mus musculus [2]) was 39.56% and the IC50 [39] was 3.05 nM.
